From ChEMBL document CHEMBL4043132, “3-O-Substituted-3',4',5'-trimethoxyflavonols: Synthesis and cell-based evaluation as anti-prostate cancer agents” (Bioorg Med Chem, 2017)

What was measured:
Assay type in all cases: functional, cell-based
PC-3 = test: Antiproliferative activity against human PC3 cells after 3 days by WST-1 assay; details: PC-3, 72 h
Procedure, shortened: (§1)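 Cells from ATCC; PC-3 and LNCaP grown in RPMI-1640 and DU145 in EMEM, each with 10% FBS and 1% penicillin/streptomycin, 37 °C, 5% CO2. Seeded 3,200 cells/well and exposed for 3 days to at least five doses, with DMSO as vehicle control. WST-1 reagent added for 3 h at 37 °C, absorbance read at 430 nm. IC50 taken from a linear inhibition plot; mean ± SD of three independent experiments.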

DU-145 = test: Antiproliferative activity against human DU145 cells after 3 days by WST-1 assay; details: DU-145, 72 h; procedure, shortened: as §1
LNCaP = test: Antiproliferative activity against human LNCAP cells after 3 days by WST-1 assay; details: 72 h; procedure, shortened: as §1

SMILES	IC50 (PC-3)	IC50 (DU-145)	IC50 (LNCaP)
CCCCCN(CCCCC)CCCCOc1c(-c2cc(OC)c(OC)c(OC)c2)oc2ccccc2c1=O	7.9 µM	12.5 µM	9.7 µM
CCCCCN(CCCCC)CCCCCOc1c(-c2cc(OC)c(OC)c(OC)c2)oc2ccccc2c1=O	9.6 µM	11.7 µM	7.9 µM
CCCN(CCC)CCCCOc1c(-c2cc(OC)c(OC)c(OC)c2)oc2ccccc2c1=O	11.6 µM	35.8 µM	16.8 µM
CCCCN(CCCC)CCCCCOc1c(-c2cc(OC)c(OC)c(OC)c2)oc2ccccc2c1=O	6.8 µM	> 50 µM	7.8 µM
CCCCN(CCCC)CCCCOc1c(-c2cc(OC)c(OC)c(OC)c2)oc2ccccc2c1=O	5.3 µM	15.3 µM	7.8 µM

The remaining lines, values ahead:

IC50 (PC-3)	IC50 (DU-145)	IC50 (LNCaP)	SMILES
21.2 µM	> 50 µM	8.8 µM	COc1cc(-c2oc3ccccc3c(=O)c2OC(C)C)cc(OC)c1OC
22.2 µM	> 50 µM	15.4 µM	CCCCCOc1c(-c2cc(OC)c(OC)c(OC)c2)oc2ccccc2c1=O
13.7 µM	13.3 µM	13.5 µM	CCN(CC)CCCCOc1c(-c2cc(OC)c(OC)c(OC)c2)oc2ccccc2c1=O
13.6 µM	> 50 µM	37.6 µM	CCN(CC)CCCOc1c(-c2cc(OC)c(OC)c(OC)c2)oc2ccccc2c1=O
38.6 µM	> 50 µM	9.3 µM	CCC(C)Oc1c(-c2cc(OC)c(OC)c(OC)c2)oc2ccccc2c1=O (stereo not drawn)
> 50 µM	> 50 µM	> 50 µM	CCCCCCCOc1c(-c2cc(OC)c(OC)c(OC)c2)oc2ccccc2c1=O
